ASAP1 inh = ASAP1 ArfGAP inhibition; AID 624377; ASAP1-stimulated ARF1 GTP hydrolysis, GDP FP detection; inhibition, % at 16.5 µM; hit rate 0.19% among 360,000; Q9ULH1; in the data active = inhibition above about 25%;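 note: 0% = vehicle with enzyme and substrate and 100% = no enzyme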
Target sequence (Q9ULH1 325-724 limits assumed): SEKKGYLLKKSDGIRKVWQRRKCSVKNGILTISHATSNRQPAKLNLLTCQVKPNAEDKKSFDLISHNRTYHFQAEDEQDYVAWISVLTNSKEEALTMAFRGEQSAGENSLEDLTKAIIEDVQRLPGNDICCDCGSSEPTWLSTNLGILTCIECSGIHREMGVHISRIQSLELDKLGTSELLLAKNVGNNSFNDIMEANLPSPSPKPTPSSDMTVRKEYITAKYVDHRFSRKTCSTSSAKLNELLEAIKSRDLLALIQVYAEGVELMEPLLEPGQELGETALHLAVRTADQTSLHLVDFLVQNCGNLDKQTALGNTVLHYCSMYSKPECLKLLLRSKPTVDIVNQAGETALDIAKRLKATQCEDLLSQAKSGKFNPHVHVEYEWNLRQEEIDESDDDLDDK
esBAF inh = SWI/SNF esBAF complex inhibition | hit rate 2% among 350,000 | mouse ES cells, Bmi1-luciferase knock-in reporter, 24 h; 100% = twice the neutral-well signal | reporter increase, % at 12.5 µM; in the data active = activation above about 40%;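 note: 0% = median of the plate's neutral control wells and 100% = double that signal; a rise in the Bmi1 reporter signal indicates esBAF inhibition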
SMARCA2 activ = increases SMARCA2 function in MMTV reporter cells | MG213 cells, MMTV-luciferase reporter, dexamethasone, overnight | activation, % at 9.1 µM | hit rate 1% among 370,000 | AID 652017; in the data active = activation above about 7.8%;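 note: 0% = vehicle wells and 100% = reference activator wells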
ARFGAP1 inh = rat ARFGAP1 inhibition; Arfgap1-stimulated ARF1 GTP hydrolysis, GDP FP detection; inhibition, % at 16.5 µM; hit rate 0.26% among 360,000; AID 651572;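 active = inhibition above a per-plate limit, mean inhibition of low control wells plus 3 SD, cut at about 25% in these data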;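 note: 0% = DMSO wells with enzyme and 100% = wells lacking Arfgap1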
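Assay system: Rat Arfgap1 GAP domain (His6, aa 1-136), purified enzyme | Buffer or medium: HEPES 25 mM pH 7.5, NaCl 150 mM, MgCl2, DTT | Schedule: GTP hydrolysis reaction 2 h at 25 °C | Signal: FP of antibody-bound GDP Alexa 633 tracer, ex 620/em 688 nm | Measure: Percent inhibition of Arfgap1-stimulated GTP hydrolysis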
SMARCA2 act conf = SMARCA2 activation, confirmation screen | shares compounds with SMARCA2 activ | MG213 cells, MMTV-luciferase with dexamethasone, luminescence, overnight; MG213 cells expressing E1A, Rb sequestered; DMSO wells 0%, reference activator 100% | activation, % at 9.1 µM | hit rate 30% among 3,500 | AID 652260;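 active = activation above its plate's cutoff, the mean activation of tested wells plus 3 SD, cut at about 7.9% in these data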
VP16 Luc act = counter-screen for SMARCA2 activators: GAL4-VP16 luciferase reporter activation; shares compounds with SMARCA2 activ; HEK293 GAL4-VP16 pG5luc reporter, luciferase luminescence; scaled: DMSO wells 0%, SAHA wells 100%; activation, % at 9.1 µM; hit rate 41% among 3,500; AID 686939;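 active = activation above the solvent-only control well mean plus 3 SD, averaged across control plates, cut at about 5.2% in these data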
An asterisk follows results filed as active; . = no result given. Rows were chosen to be rich in hits. Some 2.6% of all compounds tested hit in one or more screens of this group.

SMILES	ASAP1 inh	esBAF inh	SMARCA2 activ	ARFGAP1 inh	SMARCA2 act conf	VP16 Luc act
COc1cc2c(cc1OC)-c1c3c(cc4c1[C@@H](C2)N(C)CC4)OCO3	12	0	11*	-13	15*	2
CCOC(=O)c1c(C)[nH]c(C(=O)C(C)N2CCCC2)c1C (centres undefined)	7	.	8.4*	4	0	1
COC(=O)[C@H]1[C@H](CO)[C@H]2Cn3c(ccc(C4=CCCC4)c3=O)[C@@H]1N2CC1CCCCC1	.	4	.	.	.	.
COc1cc2nc(CN3CC=C(c4ccccc4)CC3)[nH]c(=O)c2cc1OC	-6	-7	14*	0	7	-1
Clc1ccccc1CN1CCN(c2ccccc2)CC1	11	0	4	-2	.	.
CN/C=C(/Cl)P(=O)(OC(C)C)OC(C)C	2	.	8.0*	4	4	-1
C/C=C/c1ccc([C@@H]2[C@@H](CO)N3CCCCN(C(=O)Cc4ccncc4)C[C@H]23)cc1	.	2	.	.	.	.
CC[n+]1c(/C=C/N(C)c2ccccc2)sc2ccc(Cl)cc21	3	-26	-6	-3	.	.
COc1ccc(-n2c(-c3ccc(C)cc3)nc3ccccc3c2=O)cc1	3	.	2	-1	.	.
N#Cc1ccc(-c2ccc([C@H]3[C@H](CO)N4CCCCN(C(=O)Cc5ccccc5)C[C@@H]34)cc2)cc1	.	4	.	.	.	.
S=C(NCCc1ccccc1)N1Cc2cc(Br)ccc2-n2nncc2C1	1	1	-4	1	.	.
COC(=O)[C@@H]1[C@@H](CO)[C@@H]2Cn3c(ccc(-c4ccccc4)c3=O)[C@H]1N2S(=O)(=O)c1ccccc1C	.	3	.	.	.	.
CCCN1[C@@H]2Cn3c(ccc(-c4ccccc4)c3=O)[C@H]1[C@@H](C(=O)OC)[C@@H]2CO	.	4	.	.	.	.
COc1ccc(CN2Cc3cc(-c4ccc(OC)cc4)ccc3-n3nncc3C2)cc1	-5	23	8.0*	3	2	2
Cc1ccccc1NC(=S)NC(NC(=O)CF)C(Cl)(Cl)Cl (centres undefined)	9	.	9.2*	-10	3	-1
O=C(Cc1cccnc1)N1CCCCN2[C@H](CO)[C@H](c3ccc(C#CC4CCCC4)cc3)[C@H]2C1	.	-14	.	.	.	.
CCCCCCC(=O)N/N=C/c1c(O)n(CCc2ccccc2)c(=O)[nH]c1=O	6	-3	8.7*	9	0	0
Clc1ccc(N2CCN(Cc3ccccc3Cl)CC2)cc1	2	2	8.2*	-4	1	1
CC1CCN(CC(=O)c2ccc3c(c2)OCCO3)CC1	-2	4	8.0*	8	7	9.6*

Compound activity deposited in PubChem by several laboratories.
